Screening results: PubChem BioAssay, Johns Hopkins Ion Channel Center
Kir21 block – blocks the mouse Kir2.1 inward-rectifier potassium channel | P35561 | HEK293-Kir2.1, FluxOR thallium flux fluorescence; active compounds read low | B-score at 10 µM | 0.85% of 310,000 active | AID 1672;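 active = fluorescence ratio B-score at or below minus 3 SD of library scores, with starting-brightness B-score within 2 SD, cut at about -4.2 in these data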;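 also: channel flux triggered by added potassium and thallium sulfate stimulus; B-score of peak minus minimum fluorescence over baseline after thallium stimulus; more negative B-score means stronger Kir2.1 block with less thallium influx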
KCNQ1 block – human KCNQ1 channel inhibition; B-score at 10 µM; CHO-K1 KCNQ1, FluxOR thallium flux fluorescence; active compounds read high; 1.3% of 310,000 active; AID 2642;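 active = compounds whose thallium flux B-score, printed positive for inhibition, exceeds three library SD while starting fluorescence stays within three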;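 also: channel opened by potassium depolarization with thallium stimulus after 20 min compound exposure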
KCNQ1 act – potentiates or activates the human KCNQ1 potassium channel. P51787. CHO-K1 KCNQ1, thallium flux FluxOR fluorescence; active compounds read high. 0.35% of 310,000 active. AID 2648. B-score at 10 µM;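 active = fluorescence ratio B-score, a plate-corrected score, at least three library SD, with initial intensity B-score within 5 SD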
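Medium – assay buffer, equal DMSO in all wells · Material – CHO-K1 cell line with stable KCNQ1 potassium channel expression · Signal – kinetic FluxOR thallium fluorescence, 10-s 1-Hz baseline, 110-s post-stimulus read · Compound – single concentration per compound, DMSO matched to controls · Schedule – 37 °C overnight plating, 90-min dark dye load, 20-min compound pretreatment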
KCNK3 block – human KCNK3 channel inhibition, primary screen; O14649; CHO-KCNK3 thallium flux, FluxOR fluorescence; active compounds read low; B-score at 10 µM; 0.84% of 340,000 active; AID 602410;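 active = B-score under library mean minus 4 SD, starting fluorescence ratio at most library mean plus 5 SD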;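 also: more negative B-score means stronger inhibition of thallium flux through KCNK3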
Target sequence (O14649 whole entry, looked up): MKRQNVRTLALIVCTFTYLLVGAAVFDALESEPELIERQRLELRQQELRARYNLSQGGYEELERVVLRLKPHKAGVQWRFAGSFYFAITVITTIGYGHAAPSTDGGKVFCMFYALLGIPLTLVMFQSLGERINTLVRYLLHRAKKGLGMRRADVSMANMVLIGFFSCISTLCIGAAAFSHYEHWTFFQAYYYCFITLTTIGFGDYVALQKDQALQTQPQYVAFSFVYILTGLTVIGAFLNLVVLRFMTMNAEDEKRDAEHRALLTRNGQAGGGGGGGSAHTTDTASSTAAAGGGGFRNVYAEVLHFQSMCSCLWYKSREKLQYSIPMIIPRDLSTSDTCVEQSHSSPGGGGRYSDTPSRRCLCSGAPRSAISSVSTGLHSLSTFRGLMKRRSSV
KCNK9 block – inhibitors of human KCNK9 two-pore domain potassium channel; 1.2% of 310,000 active; AID 488922; B-score at 10 µM; HEK293 KCNK9, FluxOR thallium flux fluorescence; active compounds read low; Q9NPC2;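 active = ratio B-score over 3 SD below the library mean, with starting fluorescence within 5 SD of its mean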;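 also: negative B-score means less thallium flux so channel inhibition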
hERG protect – shields human hERG channel from block by proarrhythmic agents | CHO-hERG, FluxOR thallium flux, dofetilide IC70 present | activation (rescue from dofetilide block), less the hit threshold, % at 10 µM | 0.51% of 310,000 active | Q12809;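 active = activation above the mean of controls blocked by dofetilide plus 5 SD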;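 also: thallium influx through hERG after potassium depolarization seen as dye fluorescence rise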
* = called active by the depositor; i = inactive; nt = no result shown. This is a sample that favours compounds with a hit; in the whole collection about 3.8% have one here.

SMILES	Kir21 block	KCNQ1 block	KCNQ1 act	KCNK3 block	KCNK9 block	hERG protect
Cc1ccc(C(=O)NNC(=O)c2cccc(Br)c2)cc1	1.7	i	i	i	i	11*
Cc1ccc(S(=O)(=O)N2CCSC2C(=O)O)cc1 (stereo not drawn)	1.9	i	i	i	i	-18
O=C(Nc1ccc(C(=O)Oc2ccccc2)c(O)c1)c1ccccc1	0.7	i	i	i	-7.2*	-1
COc1cc(CN2CCN(c3ccc(C)cc3)CC2)cc([N+](=O)[O-])c1O	0.08	i	i	nt	i	-13
Oc1c(N=NC(=S)Nc2ccccc2F)c2ccccc2n1Cc1cccc(Cl)c1	0.33	i	i	i	i	16*
Cc1cc(C)c(OCCCCNCc2ccccc2)c(Cl)c1	-12*	i	i	i	i	-16
COC1CCN(C(=O)CC2C(=O)NCCN2CC(C)(C)C)CC1 (stereo not drawn)	-0.66	i	i	i	i	-5
O=C(CCC(=O)N1CCOc2ccc(Cl)cc21)NCCCN1CCC(Cc2ccccc2)CC1	-6.6*	i	i	i	i	-20
COc1cccc(-c2nn3c(-c4cc(C)[nH]n4)nnc3s2)c1	-1.7	i	i	i	i	5.9*
NC(=O)Cc1ccc(C(=O)c2ccccc2F)s1	0.18	i	i	i	i	-5
Cc1ccc(C)c(N2CCN(C(=S)NC3CCCCC3)CC2)c1	-1.1	i	i	i	i	-3
Cc1ccc(NC(=O)C(C)C(=O)Nc2ccc(C)cc2)cc1	0.84	i	i	i	i	-8
COc1ccc(O)c(/C=N\NC(=O)CCn2nnc3ccccc32)c1	-0.51	i	i	i	i	-13
COCCN(C(=O)CSc1nc2ccccc2s1)c1c(N)n(Cc2ccccc2)c(=O)[nH]c1=O	nt	nt	nt	i	nt	nt
COc1ccc(Br)cc1CN(C)CC(O)COc1ccc(Br)cc1 (stereo not drawn)	-6.5*	i	i	i	i	-16
CS(=O)(=O)NN1C(=O)c2ccccc2NC1c1ccccc1F (stereo not drawn)	1.4	i	i	i	i	-3
N/C(=N\OC(=O)c1cccc2ccccc12)c1cccc([N+](=O)[O-])c1	1.8	i	i	i	i	-4
N=c1oc2cc(O)ccc2cc1C(=O)Nc1ccc(Br)cc1	1.1	8*	i	i	i	-5
Cc1cc(=O)c(C(=O)Nc2cccc(N3CCCC3=O)c2)nn1-c1ccccc1F	nt	nt	nt	i	nt	nt
CC(C)N1C(=S)SC(C)(C)C1n1oc(=O)n(-c2cccc(Cl)c2)c1=O (stereo not drawn)	0.54	i	i	i	i	-2
CN(C)CCNC(=O)/C(=C/c1ccc(-c2ccc(Cl)cc2Cl)o1)NC(=O)c1ccccc1	-5.6*	i	i	i	i	-21
CC(=O)Nc1ccc(/C(C)=N/Nc2nc(Nc3cccc4ccccc34)nc(N3CCOCC3)n2)cc1	0.08	i	i	i	i	-8
Cc1ccc(C23CC4CC(CC(NC(=O)NCCN(C)C)(C4)C2)C3)cc1	-4.3*	i	i	i	i	-6
N=c1c2c(-c3ccccc3)c(-c3ccccc3)n(Cc3ccco3)c2ncn1CCO	-9.9*	i	i	i	i	-15
COc1ccc(-c2nc3ccccc3[nH]2)cc1	-0.7	i	i	i	i	-4
SMILES	Kir21 block	KCNQ1 block	KCNQ1 act	KCNK3 block	KCNK9 block	hERG protect
COc1cc(C(=O)OCc2csc(CC(=O)Nc3cc(C)ccc3C)n2)ccc1OC(F)F	nt	nt	nt	i	nt	nt
O=C(Nc1nnc(-c2ccccc2)o1)c1ccc(Cl)cc1	0.87	i	11*	i	i	0
COc1ccccc1CN1CC(C(=O)NCc2cccc(Cl)c2)CCC1=O (stereo not drawn)	-0.3	i	i	i	i	-8
C=CCN(CC=C)C(=S)NC(=O)c1ccc([N+](=O)[O-])cc1	-0.1	i	10*	i	i	42*
CN1c2ccccc2-c2nc3ccccc3n2C1c1ccncc1 (stereo not drawn)	0.03	i	i	i	i	-7
CCCNC(=O)N1CCCC(C(=O)c2cccc(Cl)c2)C1 (stereo not drawn)	0.61	i	i	i	i	-15
Cc1ccc(O)c(NC(=O)c2ccco2)c1	1.3	i	i	i	i	-4
Cc1cc(/C=N/n2cnnc2)c(C)n1-c1ccc(Cl)cc1Cl	-0.17	i	10*	i	i	-11
Oc1c(C(Nc2cccc(C(F)(F)F)c2)c2ccncc2)ccc2cccnc12 (stereo not drawn)	-1.3	13*	i	i	i	-4
Cc1cccc(/N=C/c2c(O)ccc3oc4c(c23)CCCC4)n1	0.8	i	i	i	i	-4
CCc1nc(C)cn1S(=O)(=O)c1cc(C)c(OC)cc1C	-5.2*	i	i	i	i	-3
N#CC1=C(N)OC2=C(CCc3ccccc32)C1c1ccccc1Cl (stereo not drawn)	1.8	i	i	i	-7.6*	-3
CC(=O)Oc1c(-c2ccco2)oc2ccccc2c1=O	-0.01	i	8*	i	i	0
Cc1c(Br)c([N+](=O)[O-])nn1CC(=O)NCCc1ccc(Cl)cc1	-0.01	i	i	i	i	-6
CCCC(=O)n1nc(-c2ccc(C)cc2)nc1NCc1ccco1	0.02	i	10*	i	i	-13
CCCOC(=O)c1ccc(NC(=O)c2ccccc2OC)cc1	2.5	i	i	i	-7.5*	-12
COc1cc(/C=C2/OC(=O)c3cc([N+](=O)[O-])ccc32)cc(OC)c1OC	2.2	i	i	i	i	11*
Cc1cc(-c2ccc(C(C)C)c(S(=O)(=O)Nc3cc(C)on3)c2)on1	0.63	i	i	i	i	-5
COCCCNC(=O)/C(C#N)=C/c1cccc(NC(=O)c2ccccc2Cl)c1	-0.36	i	i	i	i	-11
COc1ccccc1C(=O)Nc1onc(C)c1C#N	-0.56	i	i	i	i	6.2*
CCOC(=O)c1[nH]c2ccc(OC)cc2c1NS(=O)(=O)c1ccc(OC)cc1OC	0.12	i	i	i	i	-18
CN1CCN(/N=C/c2ccc(Cl)c(Cl)c2)CC1	-2.1	i	i	i	i	-12
